Experimental data: ChEMBL document CHEMBL4396951, “Optimization and anti-inflammatory evaluation of methyl gallate derivatives as a myeloid differentiation protein 2 inhibitor” (Bioorg Med Chem, 2019)
Activity calls are given as the source filed them. The rule behind the calls is not given here.

Legend:
Peritoneal macrophage [1] = test: Antiinflammatory activity in C57BL/6 mouse primary peritoneal macrophages assessed as inhibition of LPS-induced IL-6 production at 10 uM preincubated for 30 mins followed by LPS stimulation and measured after 24 hrs by sandwich ELISA relative to control; format: functional; conditions: C57BL/6, Peritoneal macrophage
In short: (§1)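 Thioglycollate-elicited mouse peritoneal macrophages in RPMI-1640/10% FBS. Compound pretreatment for 30 min (10 μM for single-point screening, graded concentrations for dose-response), then 0.5 μg/mL LPS for 24 h. TNF-α and IL-6 in culture medium measured by sandwich ELISA and normalized to total protein in cell lysates; n = 3.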

Peritoneal macrophage [2] = test: Antiinflammatory activity in C57BL/6 mouse primary peritoneal macrophages assessed as inhibition of LPS-induced TNFalpha production at 10 uM preincubated for 30 mins followed by LPS stimulation and measured after 24 hrs by sandwich ELISA relative to control; format: functional; conditions: C57BL/6, Peritoneal macrophage; in short: as §1
Peritoneal macrophage [3] = test: Antiinflammatory activity in C57BL/6 mouse primary peritoneal macrophages assessed as inhibition of LPS-induced IL-6 production preincubated for 30 mins followed by LPS stimulation and measured after 24 hrs by sandwich ELISA; format: functional, cell-based; in short: as §1
Peritoneal macrophage [4] = test: Antiinflammatory activity in C57BL/6 mouse primary peritoneal macrophages assessed as inhibition of LPS-induced TNFalpha production preincubated for 30 mins followed by LPS stimulation and measured after 24 hrs by sandwich ELISA; format: functional, cell-based; in short: as §1
BEAS-2B = test: Cytotoxicity against human BEAS2B cells up to 50 uM; format: cell-based
In short: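 BEAS-2B cells pretreated with compound at graded concentrations up to 50 μM for 30 min, then incubated without LPS for 24 h; compared against a DMSO group; n = 3.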

Peritoneal macrophage [5] = test: Antiinflammatory activity in C57BL/6 mouse primary peritoneal macrophages assessed as inhibition of LPS-induced TNFalpha mRNA expression preincubated for 30 mins followed by LPS stimulation and measured after 6 hrs by qRT-PCR analysis; format: functional, cell-based
In short: (§2)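 Thioglycollate-elicited peritoneal macrophages (C57BL/6 mice, 3 mL 6% thioglycollate i.p.), harvested by PBS/30 μM EDTA lavage, cultured in RPMI-1640 with 10% FBS at 37 °C, 5% CO2. Pretreatment with compound at graded concentrations for 30 min, then LPS for 6 h. TRIZOL RNA extraction; qRT-PCR with values normalized to β-actin mRNA.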

Peritoneal macrophage [6] = test: Antiinflammatory activity in C57BL/6 mouse primary peritoneal macrophages assessed as inhibition of LPS-induced IL-6 mRNA expression preincubated for 30 mins followed by LPS stimulation and measured after 6 hrs by qRT-PCR analysis; format: functional, cell-based; in short: as §2
Peritoneal macrophage [7] = test: Antiinflammatory activity in C57BL/6 mouse primary peritoneal macrophages assessed as inhibition of LPS-induced VCAM1 mRNA expression preincubated for 30 mins followed by LPS stimulation and measured after 6 hrs by qRT-PCR analysis; format: functional, cell-based; in short: as §2
Peritoneal macrophage [8] = test: Antiinflammatory activity in C57BL/6 mouse primary peritoneal macrophages assessed as inhibition of LPS-induced ICAM1 mRNA expression preincubated for 30 mins followed by LPS stimulation and measured after 6 hrs by qRT-PCR analysis; format: functional, cell-based; in short: as §2
Peritoneal macrophage [9] = test: Antiinflammatory activity in C57BL/6 mouse primary peritoneal macrophages assessed as inhibition of LPS-induced MCP1 mRNA expression preincubated for 30 mins followed by LPS stimulation and measured after 6 hrs by qRT-PCR analysis; format: functional, cell-based; in short: as §2
Mus musculus [10] = organism: Mus musculus; test: Inhibition of MAPK in C57BL/6 mouse primary peritoneal macrophages assessed as reduction in JNK phosphorylation at 10 uM preincubated for 30 mins followed by LPS-stimulation measured after 20 mins by Western blot analysis
In short: (§3)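 Peritoneal macrophages pretreated with vehicle (DMSO) or 10 μM compound for 30 min, then 0.5 μg/mL LPS for 20 min. Total protein run on 10% SDS-PAGE and blotted to PVDF. p-JNK/JNK, p-p38/p38 and p-ERK/ERK detected by western blot and quantified by densitometry; n = 3.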

Mus musculus [11] = organism: Mus musculus; test: Inhibition of MAPK in C57BL/6 mouse primary peritoneal macrophages assessed as reduction in ERK phosphorylation at 10 uM preincubated for 30 mins followed by LPS-stimulation measured after 20 mins by Western blot analysis; in short: as §3
Mus musculus [12] = organism: Mus musculus; test: Inhibition of MAPK in C57BL/6 mouse primary peritoneal macrophages assessed as reduction in P38 phosphorylation at 10 uM preincubated for 30 mins followed by LPS-stimulation measured after 20 mins by Western blot analysis; in short: as §3
Mus musculus [13] = test: Antiinflammatory activity in LPS-induced C57BL/6 mouse model of acute lung injury assessed as reduction in total cells in BALF at 10 to 20 mg/kg/day, po for 3 days followed by LPS-stimulation measured after 6 hrs by cell counting based method; format: functional, organism-based
In short: (§4)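 Male C57BL/6 mice (18–22 g) randomized to four groups. Compound given orally in 0.5% CMC-Na at 10 or 20 mg/kg/day for 3 consecutive days; controls received vehicle. LPS challenge; killed 6 h later. Left-lung BALF (saline 3 × 0.5 mL) centrifuged at 1000 rpm, 10 min, 4 °C: supernatant used for protein and ELISA TNF-α/IL-6, pellet for total cell count. Serum cytokines also measured by ELISA. Wet/dry ratio from middle right lobe dried at 65 °C for 72 h. Lung sections (5 μm) stained with H&E or for CD68 by IHC (citrate antigen retrieval, pH 6.5; DAB detection); n = 3.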

Mus musculus [14] = test: Antiinflammatory activity in LPS-induced C57BL/6 mouse model of acute lung injury assessed as reduction in total protein levels in BALF at 10 to 20 mg/kg/day, po for 3 days followed by LPS-stimulation measured after 6 hrs; format: functional, organism-based; in short: as §4
Mus musculus [15] = test: Antiinflammatory activity in LPS-induced C57BL/6 mouse model of acute lung edema assessed as decrease in lung wet/dry ratio at 20 mg/kg/day, po for 3 days followed by LPS-stimulation measured after 6 hrs; format: functional, organism-based; in short: as §4
Mus musculus [16] = test: Antiinflammatory activity in oral dosed LPS-induced C57BL/6 mouse model of acute lung injury assessed as reduction in TNFalpha levels in BALF for 3 days followed by LPS-stimulation measured after 6 hrs; format: functional, organism-based; in short: as §4
Mus musculus [17] = test: Antiinflammatory activity in oral dosed LPS-induced C57BL/6 mouse model of acute lung injury assessed as reduction in IL-6 levels in BALF for 3 days followed by LPS-stimulation measured after 6 hrs; format: functional, organism-based; in short: as §4
Mus musculus [18] = test: Antiinflammatory activity in oral dosed LPS-induced C57BL/6 mouse model of acute lung injury assessed as reduction in TNFalpha levels in serum for 3 days followed by LPS-stimulation measured after 6 hrs; format: functional, organism-based; in short: as §4
Mus musculus [19] = test: Antiinflammatory activity in oral dosed LPS-induced C57BL/6 mouse model of acute lung injury assessed as reduction in IL-6 levels in serum for 3 days followed by LPS-stimulation measured after 6 hrs; format: functional, organism-based; in short: as §4
Mus musculus [20] = test: Antiinflammatory activity in LPS-induced C57BL/6 mouse model of acute lung injury assessed as reduction in macrophage infiltration by measuring CD68 expression at 10 to 20 mg/kg/day, po for 3 days followed by LPS-stimulation measured after 6 hrs by immunohistochemistry; format: functional, organism-based; in short: as §4
Mus musculus [21] = test: Antiinflammatory activity in LPS-induced C57BL/6 mouse model of acute lung injury assessed as restoration of normal alveolar structure at 10 to 20 mg/kg/day, po for 3 days followed by LPS-stimulation measured after 6 hrs by haematoxylin and eosin staining-based light microscopic analysis; format: functional, organism-based; in short: as §4
[22] = Stability of compound in pH 7.4 phosphate buffer at 20 uM measured up to 25 mins by UV-VIS spectroscopy; format: physicochemical; conditions: pH 7.4, 25 min
Mus musculus [23] = test: Antiinflammatory activity in oral dosed LPS-induced C57BL/6 mouse model of acute lung injury assessed as reduction in TNF-alpha mRNA expression in lung tissue after 6 hrs by qRT-PCR analysis; format: functional, organism-based
In short: (§5)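 Male C57BL/6 mice dosed orally with compound (10 or 20 mg/kg/day in 0.5% CMC-Na, 3 days), then LPS challenge. Lungs harvested 6 h later; RNA extracted with TRIZOL and TNF-α, IL-6, ICAM-1, VCAM-1 and MCP-1 mRNA measured by qRT-PCR.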

Mus musculus [24] = test: Antiinflammatory activity in oral dosed LPS-induced C57BL/6 mouse model of acute lung injury assessed as reduction in IL-6 mRNA expression in lung tissue after 6 hrs by qRT-PCR analysis; format: functional, organism-based; in short: as §5
Mus musculus [25] = test: Antiinflammatory activity in oral dosed LPS-induced C57BL/6 mouse model of acute lung injury assessed as reduction in ICAM-1 mRNA expression in lung tissue after 6 hrs by qRT-PCR analysis; format: functional, organism-based; in short: as §5
Mus musculus [26] = test: Antiinflammatory activity in oral dosed LPS-induced C57BL/6 mouse model of acute lung injury assessed as reduction in VCAM-1 mRNA expression in lung tissue after 6 hrs by qRT-PCR analysis; format: functional, organism-based; in short: as §5
Mus musculus [27] = test: Antiinflammatory activity in oral dosed LPS-induced C57BL/6 mouse model of acute lung injury assessed as reduction in MCP-1 mRNA expression in lung tissue after 6 hrs by qRT-PCR analysis; format: functional, organism-based; in short: as §5

For `O=C(Nc1ccc2c(c1)CCC2)c1cc(O)c(O)c(O)c1`, the inhibition at 10 µM (Peritoneal macrophage [1]) was 89%, the inhibition at 10 µM (Peritoneal macrophage [2]) was 72.2% and the inhibition (Peritoneal macrophage [3]) was “Dose-dependent effect”. For the same compound, the IC50 (Peritoneal macrophage [3]; C57BL/6, Peritoneal macrophage) was 702 nM, the inhibition (Peritoneal macrophage [4]) was “Dose-dependent effect” and the IC50 (Peritoneal macrophage [4]; C57BL/6, Peritoneal macrophage) was 1230 nM. The Activity (BEAS-2B) was “Non-Toxic”, the inhibition (Peritoneal macrophage [5]) was “Dose-dependent effect” and the inhibition (Peritoneal macrophage [6]) was “Dose-dependent effect”. The inhibition (Peritoneal macrophage [7]) was “Dose-dependent effect”, the inhibition (Peritoneal macrophage [8]) was “Dose-dependent effect” and the inhibition (Peritoneal macrophage [9]) was “Dose-dependent effect”. For the same compound, the inhibition (Mus musculus [10]) was “Active”, the inhibition (Mus musculus [11]) was “Active” and the inhibition (Mus musculus [12]) was “Active”. For the same compound, the Activity (Mus musculus [13]) was “Active”, the Activity (Mus musculus [14]) was “Active” and the Activity (Mus musculus [15]) was “Active”. The inhibition (Mus musculus [16]) was “Dose-dependent effect”, the inhibition (Mus musculus [17]) was “Dose-dependent effect” and the inhibition (Mus musculus [18]) was “Dose-dependent effect”. The inhibition (Mus musculus [19]) was “Dose-dependent effect”, the Activity (Mus musculus [20]) was “Active” and the Activity (Mus musculus [21]) was “Active”. The Stability [22] was “Stable”, the Activity (Mus musculus [23]) was “Active” and the Activity (Mus musculus [24]) was “Active”. The Activity (Mus musculus [25]) was “Active”, the Activity (Mus musculus [26]) was “Active” and the Activity (Mus musculus [27]) was “Active”.
